# In ChEMBL document CHEMBL1671686, “Carbapenem-resistant KPC-2-producing Escherichia coli in a Tel Aviv Medical Center, 2005 to 2008” (2010):
# Legend:
# Format in all cases: functional
# [1] = system: Escherichia coli; assay: Antimicrobial activity against Escherichia coli DH10B by vitek-2 method; conditions: K-12 DH10B
# In short: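 Plasmid-free recipient E. coli DH10B, used as the host for electroporation transformants, was tested for susceptibility on the automated Vitek-2 system.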
# [2] = system: Escherichia coli; assay: Antimicrobial activity against Escherichia coli isolate 157 expressing beta-lactamase KPC2, CTX-M-15, TEM and PFGE cluster 3 isolated from urine of patient by agar dilution method; conditions: isolate 157, Urine
# In short: (§1)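 Clinical carbapenem-resistant E. coli isolates collected Feb 2005–Oct 2008. Carbapenem MICs determined by agar dilution following CLSI protocols.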
# [3] = system: Escherichia coli; assay: Antimicrobial activity against Escherichia coli isolate 157T expressing beta-lactamase KPC2 and PFGE cluster 3 isolated from urine of patient by agar dilution method
# In short: (§2)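 Transformant strains. Plasmids purified from the clinical isolates were electroporated into E. coli DH10B. Transformants were selected on LB agar with 100 μg/ml ampicillin, and colonies were PCR-screened for blaKPC before susceptibility testing.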
# [4] = system: Escherichia coli; assay: Antimicrobial activity against Escherichia coli isolate 329 expressing beta-lactamase KPC2, CTX-M-2, TEM and PFGE cluster 2 isolated from blood of patient by agar dilution method
# In short: (§3)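 Clinical carbapenem-resistant E. coli isolates from the hospital, February 2005 to October 2008. Carbapenem MICs were determined by agar dilution following CLSI protocols.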
# [5] = system: Escherichia coli; assay: Antimicrobial activity against Escherichia coli isolate 329T expressing beta-lactamase KPC2 and PFGE cluster 2 isolated from blood of patient by agar dilution method; in short: as §2
# [6] = system: Escherichia coli; assay: Antimicrobial activity against Escherichia coli isolate 339 expressing beta-lactamase KPC2, TEM and PFGE cluster 5 isolated from peritoneal fluid of patient by agar dilution method; in short: as §3
# [7] = system: Escherichia coli; assay: Antimicrobial activity against Escherichia coli isolate 339T expressing beta-lactamase KPC2 and PFGE cluster 5 isolated from peritoneal fluid of patient by agar dilution method; in short: as §2
# [8] = system: Escherichia coli; assay: Antimicrobial activity against Escherichia coli isolate 360 expressing beta-lactamase KPC2, CTX-M-15, OXA-9, TEM and PFGE cluster 1 isolated from urine of patient by agar dilution method; conditions: isolate 360, Urine; in short: as §1
# [9] = system: Escherichia coli; assay: Antimicrobial activity against Escherichia coli isolate 360T expressing beta-lactamase KPC2, OXA-9 and PFGE cluster 1 isolated from urine of patient by agar dilution method; in short: as §2
# [10] = system: Escherichia coli; assay: Antimicrobial activity against Escherichia coli isolate 386 expressing beta-lactamase KPC2, CTX-M-15, OXA-9, TEM and PFGE cluster 1 isolated from wound of patient by agar dilution method; in short: as §1
# [11] = system: Escherichia coli; assay: Antimicrobial activity against Escherichia coli isolate 386T expressing beta-lactamase KPC2, OXA-9 and PFGE cluster 1 isolated from wound of patient by agar dilution method; in short: as §2
# [12] = system: Escherichia coli; assay: Antimicrobial activity against Escherichia coli isolate 540 expressing beta-lactamase KPC2, TEM and PFGE cluster 4 isolated from synovial fluid of patient by agar dilution method; in short: as §3
# [13] = system: Escherichia coli; assay: Antimicrobial activity against Escherichia coli isolate 543T expressing beta-lactamase KPC2 and PFGE cluster 4 isolated from synovial fluid of patient by agar dilution method; in short: as §2
# [14] = system: Escherichia coli; assay: Antimicrobial activity against Escherichia coli isolate 544 expressing beta-lactamase KPC2, TEM and PFGE cluster 4 isolated from abscess of patient by agar dilution method; in short: as §3
# [15] = system: Escherichia coli; assay: Antimicrobial activity against Escherichia coli isolate 547 expressing beta-lactamase KPC2, TEM and PFGE cluster 4 isolated from blood of patient by agar dilution method; in short: as §1
# [16] = system: Escherichia coli; assay: Antimicrobial activity against Escherichia coli isolate 547T expressing beta-lactamase KPC2 and PFGE cluster 4 isolated from blood of patient by agar dilution method; in short: as §2
# [17] = system: Escherichia coli; assay: Antimicrobial activity against Escherichia coli isolate 1679 expressing beta-lactamase KPC2, SHV-12, TEM and PFGE cluster 6 isolated from peritoneal fluid of patient by agar dilution method; in short: as §3
# [18] = system: Escherichia coli; assay: Antimicrobial activity against Escherichia coli isolate 1679T expressing beta-lactamase KPC2, TEM and PFGE cluster 6 isolated from peritoneal fluid of patient by agar dilution method; in short: as §2
# [19] = system: Escherichia coli; assay: Antimicrobial activity against Escherichia coli DH10B by Etest; conditions: K-12 DH10B
# [20] = system: Escherichia coli; assay: Antimicrobial activity against Escherichia coli isolate 339 expressing beta-lactamase KPC2, TEM and PFGE cluster 5 isolated from peritoneal fluid of patient by vitek-2 method
# [21] = system: Escherichia coli; assay: Antimicrobial activity against Escherichia coli isolate 339T expressing beta-lactamase KPC2 and PFGE cluster 5 isolated from peritoneal fluid of patient by vitek-2 method
# [22] = system: Escherichia coli; assay: Antimicrobial activity against Escherichia coli isolate 360 expressing beta-lactamase KPC2, CTX-M-15, OXA-9, TEM and PFGE cluster 1 isolated from urine of patient by vitek-2 method
# [23] = system: Escherichia coli; assay: Antimicrobial activity against Escherichia coli isolate 360T expressing beta-lactamase KPC2, OXA-9 and PFGE cluster 1 isolated from urine of patient by vitek-2 method
# [24] = system: Escherichia coli; assay: Antimicrobial activity against Escherichia coli isolate 386 expressing beta-lactamase KPC2, CTX-M-15, OXA-9, TEM and PFGE cluster 1 isolated from wound of patient by vitek-2 method
# [25] = system: Escherichia coli; assay: Antimicrobial activity against Escherichia coli isolate 386T expressing beta-lactamase KPC2, OXA-9 and PFGE cluster 1 isolated from wound of patient by vitek-2 method
# [26] = system: Escherichia coli; assay: Antimicrobial activity against Escherichia coli isolate 540 expressing beta-lactamase KPC2, TEM and PFGE cluster 4 isolated from synovial fluid of patient by vitek-2 method
# [27] = system: Escherichia coli; assay: Antimicrobial activity against Escherichia coli isolate 543 expressing beta-lactamase KPC2, CTX-M-15, TEM and PFGE cluster 4 isolated from synovial fluid of patient by vitek-2 method
# [28] = system: Escherichia coli; assay: Antimicrobial activity against Escherichia coli isolate 543T expressing beta-lactamase KPC2 and PFGE cluster 4 isolated from synovial fluid of patient by vitek-2 method
# [29] = system: Escherichia coli; assay: Antimicrobial activity against Escherichia coli isolate 544 expressing beta-lactamase KPC2, TEM and PFGE cluster 4 isolated from abscess of patient by vitek-2 method
# [30] = system: Escherichia coli; assay: Antimicrobial activity against Escherichia coli isolate 547 expressing beta-lactamase KPC2, TEM and PFGE cluster 4 isolated from blood of patient by vitek-2 method
# [31] = system: Escherichia coli; assay: Antimicrobial activity against Escherichia coli isolate 547T expressing beta-lactamase KPC2 and PFGE cluster 4 isolated from blood of patient by vitek-2 method
# [32] = system: Escherichia coli; assay: Antimicrobial activity against Escherichia coli isolate 1679 expressing beta-lactamase KPC2, SHV-12, TEM and PFGE cluster 6 isolated from peritoneal fluid of patient by vitek-2 method
# [33] = system: Escherichia coli; assay: Antimicrobial activity against Escherichia coli isolate 1679T expressing beta-lactamase KPC2, TEM and PFGE cluster 6 isolated from peritoneal fluid of patient by vitek-2 method
# [34] = system: Escherichia coli; assay: Antimicrobial activity against Escherichia coli isolate 157 expressing beta-lactamase KPC2, CTX-M-15, TEM and PFGE cluster 3 isolated from urine of patient by vitek-2 method
# [35] = system: Escherichia coli; assay: Antimicrobial activity against Escherichia coli isolate 157T expressing beta-lactamase KPC2 and PFGE cluster 3 isolated from urine of patient by vitek-2 method
# [36] = system: Escherichia coli; assay: Antimicrobial activity against Escherichia coli isolate 329 expressing beta-lactamase KPC2, CTX-M-2, TEM and PFGE cluster 2 isolated from blood of patient by vitek-2 method
# [37] = system: Escherichia coli; assay: Antimicrobial activity against Escherichia coli isolate 329T expressing beta-lactamase KPC2 and PFGE cluster 2 isolated from blood of patient by vitek-2 method
Compound,MIC [1] [µg/mL],MIC [2] [µg/mL],MIC [3] [µg/mL],MIC [4] [µg/mL],MIC [5] [µg/mL],MIC [6] [µg/mL],MIC [7] [µg/mL],MIC [8] [µg/mL],MIC [9] [µg/mL],MIC [10] [µg/mL],MIC [11] [µg/mL],MIC [12] [µg/mL],MIC [13] [µg/mL],MIC [14] [µg/mL],MIC [15] [µg/mL],MIC [16] [µg/mL],MIC [17] [µg/mL],MIC [18] [µg/mL],MIC [19] [µg/mL],MIC [20] [µg/mL],also measured
O=C(O)c1cn(C2CC2)c2cc(N3CCNCC3)c(F)cc2c1=O [CIPROFLOXACIN],< 0.25,–,–,–,–,–,–,–,–,–,–,–,–,–,–,–,–,–,–,–,–
C[C@@H](O)[C@H]1C(=O)N2C(C(=O)O)=C(SCCNC=N)C[C@H]12 [IMIPENEM ANHYDROUS],–,8,2,8,2,2,2,4,1,1,1,4,2,4,4,1,8,1,0.25,–,–
C[C@H]1COc2c(N3CCN(C)CC3)c(F)cc3c(=O)c(C(=O)O)cn1c23.C[C@H]1COc2c(N3CCN(C)CC3)c(F)cc3c(=O)c(C(=O)O)cn1c23.O [LEVOFLOXACIN],< 0.25,–,–,–,–,–,–,–,–,–,–,–,–,–,–,–,–,–,–,> 8,"MIC [21]: < 0.25 µg/mL; MIC ([22]; isolate 360, Urine): > 8 µg/mL; MIC [23]: < 0.25 µg/mL; MIC [24]: > 8 µg/mL; MIC [25]: < 0.25 µg/mL; MIC [26]: > 8 µg/mL; MIC [27]: > 8 µg/mL; MIC [28]: < 0.25 µg/mL; MIC [29]: > 8 µg/mL; MIC [30]: > 8 µg/mL; MIC [31]: < 0.25 µg/mL; MIC [32]: > 8 µg/mL; MIC [33]: < 0.25 µg/mL; MIC ([34]; isolate 157, Urine): > 8 µg/mL; MIC [35]: < 0.25 µg/mL; MIC [36]: > 8 µg/mL; MIC [37]: < 0.25 µg/mL"
C[C@@H](O)[C@H]1C(=O)N2C(C(=O)O)=C(S[C@@H]3CN[C@H](C(=O)N(C)C)C3)[C@H](C)[C@H]12 [MEROPENEM],–,4,1,8,1,2,1,4,1,1,0.25,4,0.5,4,4,0.5,16,0.5,0.25,–,–
GENTAMICIN,< 1,–,–,–,–,–,–,–,–,–,–,–,–,–,–,–,–,–,–,> 16,MIC [21]: < 1 µg/mL; MIC [22]: 2 µg/mL; MIC [23]: 2 µg/mL; MIC [24]: 4 µg/mL; MIC [25]: 4 µg/mL; MIC [26]: > 16 µg/mL; MIC [27]: > 16 µg/mL; MIC [28]: < 1 µg/mL; MIC [29]: > 16 µg/mL; MIC [30]: > 16 µg/mL; MIC [31]: < 1 µg/mL; MIC [32]: > 16 µg/mL; MIC [33]: < 1 µg/mL; MIC [34]: < 1 µg/mL; MIC [35]: < 1 µg/mL; MIC [36]: > 16 µg/mL; MIC [37]: < 1 µg/mL
